# Measurements: ChEMBL document CHEMBL4732249, “Design, synthesis and biological evaluation of 2-aminoquinazolin-4(3H)-one derivatives as potential SARS-CoV-2 and MERS-CoV treatments” (Bioorg Med Chem Lett, 2021)
# Target: CYP3A4 (Homo sapiens, UniProt P08684)
# Assay: Inhibition of CYP3A4 (unknown origin) at 10 uM relative to control
# Assay type: ADME
# Conditions: not given
# CYP3A4, sequence (P08684 whole entry): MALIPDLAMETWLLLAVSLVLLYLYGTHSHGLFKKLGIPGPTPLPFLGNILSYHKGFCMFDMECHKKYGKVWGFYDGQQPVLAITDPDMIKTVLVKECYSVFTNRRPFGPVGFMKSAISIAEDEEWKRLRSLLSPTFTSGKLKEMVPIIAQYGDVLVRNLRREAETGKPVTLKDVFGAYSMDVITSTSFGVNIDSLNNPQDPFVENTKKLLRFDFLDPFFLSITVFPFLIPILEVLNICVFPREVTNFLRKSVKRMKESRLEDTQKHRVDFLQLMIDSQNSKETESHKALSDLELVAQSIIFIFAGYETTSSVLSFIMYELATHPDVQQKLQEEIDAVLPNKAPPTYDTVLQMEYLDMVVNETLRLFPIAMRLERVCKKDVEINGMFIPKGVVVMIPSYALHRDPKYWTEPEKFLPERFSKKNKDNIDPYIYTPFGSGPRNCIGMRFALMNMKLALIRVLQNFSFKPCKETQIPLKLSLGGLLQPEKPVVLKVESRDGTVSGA
row,Compound,inhibition at 10 µM [%]
1,O=c1[nH]c(Nc2cc(Cl)cc(Cl)c2)nc2cc(Cl)ccc12,32
2,O=c1[nH]c(Nc2cc(Cl)cc(Cl)c2)nc2cccc(O)c12,65

# System: not listed separately
# Assay: Selective index, ratio of CC50 for African green monkey Vero cells to IC50 for MERS-CoV infected in African green monkey Vero cells
# Conditions: not given
row,Compound,Ratio CC50/IC50
1,O=c1[nH]c(Nc2cc(Cl)cc(Cl)c2)nc2cc(Cl)ccc12,27
2,O=c1[nH]c(Nc2cc(F)cc(F)c2)nc2cc(C(F)(F)F)ccc12,35
3,O=c1[nH]c(Nc2cc(Cl)cc(Cl)c2)nc2cc(C(F)(F)F)ccc12,7.6
4,O=c1[nH]c(Nc2cc(Cl)cc(Cl)c2)nc2cccc(O)c12,25

# System: not listed separately
# Assay: Half life in rat at 5 mg/kg, iv
# Assay type: ADME, organism-based
# Conditions: in vivo
row,Compound,half-life [h]
1,O=c1[nH]c(Nc2cc(Cl)cc(Cl)c2)nc2cccc(O)c12,9.2

# Target: CYP2C9 (Homo sapiens, UniProt P11712)
# Assay: Inhibition of CYP2C9 (unknown origin) at 10 uM relative to control
# Assay type: ADME
# Conditions: not given
# CYP2C9, sequence (P11712 whole entry): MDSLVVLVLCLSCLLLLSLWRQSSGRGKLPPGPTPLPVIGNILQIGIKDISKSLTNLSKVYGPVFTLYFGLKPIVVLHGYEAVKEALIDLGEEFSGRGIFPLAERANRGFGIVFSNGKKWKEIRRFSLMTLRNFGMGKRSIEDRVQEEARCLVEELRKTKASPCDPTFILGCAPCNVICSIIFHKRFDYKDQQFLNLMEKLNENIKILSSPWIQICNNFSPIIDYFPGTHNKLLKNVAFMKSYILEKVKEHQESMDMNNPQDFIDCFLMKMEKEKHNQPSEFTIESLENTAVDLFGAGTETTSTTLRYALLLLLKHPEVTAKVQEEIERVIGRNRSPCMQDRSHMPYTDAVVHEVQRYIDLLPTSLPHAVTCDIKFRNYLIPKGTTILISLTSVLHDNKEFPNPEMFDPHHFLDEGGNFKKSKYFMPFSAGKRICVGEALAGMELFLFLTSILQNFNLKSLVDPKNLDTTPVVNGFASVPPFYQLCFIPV
row,Compound,inhibition at 10 µM [%]
1,O=c1[nH]c(Nc2cc(Cl)cc(Cl)c2)nc2cc(Cl)ccc12,18
2,O=c1[nH]c(Nc2cc(Cl)cc(Cl)c2)nc2cccc(O)c12,34

# System: not listed separately
# Assay: Cytotoxicity against CHO-K1 cells
# Assay type: cell-based, Cricetulus griseus
# Conditions: chinese hamster
row,Compound,CC50 [µM]
1,O=c1[nH]c(Nc2cc(Cl)cc(Cl)c2)nc2cc(Cl)ccc12,11
2,O=c1[nH]c(Nc2cc(Cl)cc(Cl)c2)nc2cccc(O)c12,28

# System: Vero
# Assay: Cytotoxicity against African green monkey Vero cells assessed as reduction of cell viability by WST-1 assay
# Assay type: cell-based
# Conditions: chlorocebus sabaeus
row,Compound,CC50 [µM]
1,O=c1[nH]c(Nc2cc(Cl)cc(Cl)c2)nc2cc(Cl)ccc12,> 25
2,O=c1[nH]c(Nc2cc(F)cc(F)c2)nc2cc(C(F)(F)F)ccc12,≥ 7.6
3,O=c1[nH]c(Nc2cc(Cl)cc(Cl)c2)nc2cc(C(F)(F)F)ccc12,7.1
4,O=c1[nH]c(Nc2cc(Cl)cc(Cl)c2)nc2cccc(O)c12,> 25

# System: not listed separately
# Assay: Tmax in rat at 10 mg/kg, po
# Assay type: ADME, organism-based
# Conditions: in vivo
# Method in brief: (§1)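 Rats were dosed orally at 10 mg/kg. Values are the mean of experiments using three rats.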
row,Compound,Tmax [h]
1,O=c1[nH]c(Nc2cc(Cl)cc(Cl)c2)nc2cccc(O)c12,1

# Target: CYP2C19 (Homo sapiens, UniProt P33261)
# Assay: Inhibition of CYP2C19 (unknown origin) at 10 uM relative to control
# Assay type: ADME
# Conditions: not given
# CYP2C19, sequence (P33261 whole entry): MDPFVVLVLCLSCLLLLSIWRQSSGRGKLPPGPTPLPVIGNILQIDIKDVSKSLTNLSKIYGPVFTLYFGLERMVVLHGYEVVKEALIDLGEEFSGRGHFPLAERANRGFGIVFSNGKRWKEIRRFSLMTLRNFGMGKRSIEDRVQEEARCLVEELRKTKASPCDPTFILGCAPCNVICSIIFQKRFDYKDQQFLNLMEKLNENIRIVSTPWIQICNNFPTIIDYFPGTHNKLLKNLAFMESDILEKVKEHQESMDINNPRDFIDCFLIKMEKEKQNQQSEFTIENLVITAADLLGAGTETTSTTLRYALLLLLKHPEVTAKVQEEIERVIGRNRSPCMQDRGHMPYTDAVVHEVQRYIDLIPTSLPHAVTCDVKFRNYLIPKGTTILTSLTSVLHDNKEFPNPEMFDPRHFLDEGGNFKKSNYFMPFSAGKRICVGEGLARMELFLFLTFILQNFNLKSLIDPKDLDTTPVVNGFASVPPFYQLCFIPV
row,Compound,inhibition at 10 µM [%]
1,O=c1[nH]c(Nc2cc(Cl)cc(Cl)c2)nc2cc(Cl)ccc12,< 1
2,O=c1[nH]c(Nc2cc(Cl)cc(Cl)c2)nc2cccc(O)c12,12

# System: Middle East respiratory syndrome-related coronavirus
# Assay: Antiviral activity against MERS-CoV infected in African green monkey Vero cells assessed as inhibition of viral infection by measuring reduction in spike protein level by immunofluorescence microscopic analysis
# Assay type: functional, organism-based
# Conditions: not given
row,Compound,IC50 [µM]
1,O=c1[nH]c(Nc2cc(Cl)cc(Cl)c2)nc2cc(Cl)ccc12,0.93
2,O=c1[nH]c(Nc2cc(F)cc(F)c2)nc2cc(C(F)(F)F)ccc12,0.73
3,O=c1[nH]c(Nc2cc(Cl)cc(Cl)c2)nc2cc(C(F)(F)F)ccc12,0.96
4,O=c1[nH]c(Nc2cc(Cl)cc(Cl)c2)nc2cccc(O)c12,1.02

# System: not listed separately
# Assay: Clearance in rat at 5 mg/kg, iv
# Assay type: ADME, organism-based
# Conditions: in vivo
row,Compound,clearance [mL/min/kg]
1,O=c1[nH]c(Nc2cc(Cl)cc(Cl)c2)nc2cccc(O)c12,11.2

# System: not listed separately
# Assay: Stability in mouse microsomes assessed as as parent compound remaining after 30 mins
# Assay type: ADME, Microsome
# Conditions: read-out: Stabilty
# Method in brief: (§2)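 Liver microsomes from human, mouse and rat were used. The read-out is percent of parent compound remaining after 30 min incubation.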
row,Compound,remaining at 0.5 h [%]
1,O=c1[nH]c(Nc2cc(Cl)cc(Cl)c2)nc2cc(Cl)ccc12,112
2,O=c1[nH]c(Nc2cc(Cl)cc(Cl)c2)nc2cccc(O)c12,42

# System: not listed separately
# Assay: Half life in rat at 10 mg/kg, po
# Assay type: ADME, organism-based
# Conditions: in vivo
# Method in brief: as §1
row,Compound,half-life [h]
1,O=c1[nH]c(Nc2cc(Cl)cc(Cl)c2)nc2cccc(O)c12,42

# Target: hERG (KCNH2) (Homo sapiens, UniProt Q12809)
# Assay: Inhibition of human ERG at 10 uM relative to control
# Conditions: not given
# hERG (KCNH2), sequence (Q12809 whole entry): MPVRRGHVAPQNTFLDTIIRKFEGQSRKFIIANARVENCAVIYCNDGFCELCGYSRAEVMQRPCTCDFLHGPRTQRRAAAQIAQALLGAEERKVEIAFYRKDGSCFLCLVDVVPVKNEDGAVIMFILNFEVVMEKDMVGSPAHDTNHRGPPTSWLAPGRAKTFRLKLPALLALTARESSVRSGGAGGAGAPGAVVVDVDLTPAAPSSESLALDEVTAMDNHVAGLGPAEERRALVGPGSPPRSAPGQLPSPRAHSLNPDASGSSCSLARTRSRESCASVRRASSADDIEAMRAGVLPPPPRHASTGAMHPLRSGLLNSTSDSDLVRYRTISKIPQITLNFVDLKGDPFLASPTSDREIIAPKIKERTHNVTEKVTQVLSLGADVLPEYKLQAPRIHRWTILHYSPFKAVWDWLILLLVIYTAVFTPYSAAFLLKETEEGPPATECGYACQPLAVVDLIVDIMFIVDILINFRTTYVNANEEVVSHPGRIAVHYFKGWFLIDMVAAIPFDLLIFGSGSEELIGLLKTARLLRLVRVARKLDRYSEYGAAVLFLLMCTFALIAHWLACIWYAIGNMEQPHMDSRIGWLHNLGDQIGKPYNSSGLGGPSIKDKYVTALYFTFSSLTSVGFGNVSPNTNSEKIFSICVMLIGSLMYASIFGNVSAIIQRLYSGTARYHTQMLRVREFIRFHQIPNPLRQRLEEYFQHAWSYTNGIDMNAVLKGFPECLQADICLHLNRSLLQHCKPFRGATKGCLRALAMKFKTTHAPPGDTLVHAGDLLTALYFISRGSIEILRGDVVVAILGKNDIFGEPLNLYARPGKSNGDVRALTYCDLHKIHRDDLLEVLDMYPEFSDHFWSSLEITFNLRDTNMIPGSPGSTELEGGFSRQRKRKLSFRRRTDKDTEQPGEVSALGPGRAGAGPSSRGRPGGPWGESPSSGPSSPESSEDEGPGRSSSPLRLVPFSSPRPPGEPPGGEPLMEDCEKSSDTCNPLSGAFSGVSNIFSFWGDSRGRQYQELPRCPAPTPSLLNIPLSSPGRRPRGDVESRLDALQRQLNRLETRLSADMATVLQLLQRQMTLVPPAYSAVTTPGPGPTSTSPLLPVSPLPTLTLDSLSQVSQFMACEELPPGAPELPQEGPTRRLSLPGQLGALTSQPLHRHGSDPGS
row,Compound,inhibition at 10 µM [%]
1,O=c1[nH]c(Nc2cc(Cl)cc(Cl)c2)nc2cc(Cl)ccc12,38
2,O=c1[nH]c(Nc2cc(Cl)cc(Cl)c2)nc2cccc(O)c12,28

# System: not listed separately
# Assay: Cytotoxicity against mouse NIH3T3 cells
# Assay type: cell-based
# Conditions: not given
row,Compound,CC50 [µM]
1,O=c1[nH]c(Nc2cc(Cl)cc(Cl)c2)nc2cc(Cl)ccc12,> 100
2,O=c1[nH]c(Nc2cc(Cl)cc(Cl)c2)nc2cccc(O)c12,60

# System: not listed separately
# Assay: Volume of distribution at steady state in rat at 5 mg/kg, iv
# Assay type: ADME, organism-based
# Conditions: in vivo, read-out: Vdss
row,Compound,Vd [L/kg]
1,O=c1[nH]c(Nc2cc(Cl)cc(Cl)c2)nc2cccc(O)c12,6.8

# Target: T1, CYP1A2 (Homo sapiens, UniProt P05177)
# T1 sequence (P05177 whole entry): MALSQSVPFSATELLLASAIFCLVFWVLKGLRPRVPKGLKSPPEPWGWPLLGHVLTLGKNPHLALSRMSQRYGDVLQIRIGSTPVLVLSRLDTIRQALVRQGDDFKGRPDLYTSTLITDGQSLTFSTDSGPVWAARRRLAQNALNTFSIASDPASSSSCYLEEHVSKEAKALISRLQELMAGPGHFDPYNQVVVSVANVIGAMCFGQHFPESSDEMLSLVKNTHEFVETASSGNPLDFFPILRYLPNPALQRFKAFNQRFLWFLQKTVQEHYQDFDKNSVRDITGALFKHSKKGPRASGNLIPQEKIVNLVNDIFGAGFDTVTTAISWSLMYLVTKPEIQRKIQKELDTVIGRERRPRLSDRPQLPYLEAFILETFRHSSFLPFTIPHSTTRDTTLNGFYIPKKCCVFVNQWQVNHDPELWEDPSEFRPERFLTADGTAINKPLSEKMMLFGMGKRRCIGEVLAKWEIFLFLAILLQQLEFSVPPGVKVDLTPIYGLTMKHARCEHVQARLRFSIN
# Assay: Inhibition of CYP1A2 (unknown origin) at 10 uM relative to control
# Assay type: ADME
# Conditions: not given
row,Compound,inhibition at 10 µM [%]
1,O=c1[nH]c(Nc2cc(Cl)cc(Cl)c2)nc2cc(Cl)ccc12,15
2,O=c1[nH]c(Nc2cc(Cl)cc(Cl)c2)nc2cccc(O)c12,65

# Target: CYP2D6 (Homo sapiens, UniProt P10635)
# Assay: Inhibition of CYP2D6 (unknown origin) at 10 uM relative to control
# Assay type: ADME
# Conditions: not given
# CYP2D6, sequence (P10635 whole entry): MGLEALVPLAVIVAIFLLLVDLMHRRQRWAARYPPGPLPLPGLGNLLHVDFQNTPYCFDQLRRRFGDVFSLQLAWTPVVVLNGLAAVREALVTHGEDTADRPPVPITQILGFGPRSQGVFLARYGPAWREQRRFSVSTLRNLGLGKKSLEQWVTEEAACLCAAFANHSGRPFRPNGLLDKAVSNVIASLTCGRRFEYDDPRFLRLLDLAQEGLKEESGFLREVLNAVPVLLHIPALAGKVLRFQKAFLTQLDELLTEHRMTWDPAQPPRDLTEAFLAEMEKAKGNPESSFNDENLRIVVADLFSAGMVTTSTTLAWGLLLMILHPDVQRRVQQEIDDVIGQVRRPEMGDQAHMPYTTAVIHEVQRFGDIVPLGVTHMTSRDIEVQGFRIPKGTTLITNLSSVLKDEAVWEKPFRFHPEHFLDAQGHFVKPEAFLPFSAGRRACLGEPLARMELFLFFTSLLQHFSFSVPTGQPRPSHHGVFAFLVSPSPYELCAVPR
row,Compound,inhibition at 10 µM [%]
1,O=c1[nH]c(Nc2cc(Cl)cc(Cl)c2)nc2cc(Cl)ccc12,20
2,O=c1[nH]c(Nc2cc(Cl)cc(Cl)c2)nc2cccc(O)c12,46

# System: not listed separately
# Assay: AUC in rat at 5 mg/kg, iv
# Assay type: ADME, organism-based
# Design: dose 5 mg/kg
# Conditions: in vivo
row,Compound,AUC [ng·h/mL]
1,O=c1[nH]c(Nc2cc(Cl)cc(Cl)c2)nc2cccc(O)c12,6500

# System: not listed separately
# Assay: Protein binding in rat plasma at 5 uM
# Assay type: ADME, cell-free
# Conditions: not given
row,Compound,PPB [%]
1,O=c1[nH]c(Nc2cc(Cl)cc(Cl)c2)nc2cccc(O)c12,97

# System: not listed separately
# Assay: AUC in rat at 10 mg/kg, po
# Assay type: ADME, organism-based
# Design: dose 10 mg/kg
# Conditions: in vivo
# Method in brief: as §1
row,Compound,AUC [ng·h/mL]
1,O=c1[nH]c(Nc2cc(Cl)cc(Cl)c2)nc2cccc(O)c12,1010

# System: SARS-CoV-2
# Assay: Antiviral activity against SARS-CoV-2 infected in African green monkey Vero cells assessed as inhibition of viral infection by measuring nucleocapsid protein level by immunofluorescence microscopic analysis
# Assay type: functional, organism-based
# Conditions: Severe acute respiratory syndrome coronavirus 2, Vero
row,Compound,IC50 [µM]
1,O=c1[nH]c(Nc2cc(Cl)cc(Cl)c2)nc2cc(Cl)ccc12,0.23
2,O=c1[nH]c(Nc2cc(F)cc(F)c2)nc2cc(C(F)(F)F)ccc12,0.2
3,O=c1[nH]c(Nc2cc(Cl)cc(Cl)c2)nc2cc(C(F)(F)F)ccc12,0.21
4,O=c1[nH]c(Nc2cc(Cl)cc(Cl)c2)nc2cccc(O)c12,0.15

# System: HFL1
# Assay: Cytotoxicity against human HFL-1 cells
# Assay type: cell-based
# Conditions: not given
row,Compound,CC50 [µM]
1,O=c1[nH]c(Nc2cc(Cl)cc(Cl)c2)nc2cc(Cl)ccc12,7.5
2,O=c1[nH]c(Nc2cc(Cl)cc(Cl)c2)nc2cccc(O)c12,9.6

# System: not listed separately
# Assay: Stability in rat microsomes assessed as as parent compound remaining after 30 mins
# Assay type: ADME, Microsome
# Conditions: read-out: Stabilty
# Method in brief: as §2
row,Compound,remaining at 0.5 h [%]
1,O=c1[nH]c(Nc2cc(Cl)cc(Cl)c2)nc2cc(Cl)ccc12,105
2,O=c1[nH]c(Nc2cc(Cl)cc(Cl)c2)nc2cccc(O)c12,54

# System: not listed separately
# Assay: Stability in human microsomes assessed as as parent compound remaining after 30 mins
# Assay type: ADME, Microsome
# Conditions: read-out: Stabilty
# Method in brief: as §2
row,Compound,remaining at 0.5 h [%]
1,O=c1[nH]c(Nc2cc(Cl)cc(Cl)c2)nc2cc(Cl)ccc12,99
2,O=c1[nH]c(Nc2cc(Cl)cc(Cl)c2)nc2cccc(O)c12,55

# System: not listed separately
# Assay: Oral bioavailability in rat at 10 mg/kg
# Assay type: ADME, organism-based
# Conditions: in vivo
# Method in brief: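 Rats received oral dosing at 10 mg/kg alongside intravenous dosing at 2 mg/kg. Values are the mean of experiments using three rats.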
row,Compound,bioavailability [%]
1,O=c1[nH]c(Nc2cc(Cl)cc(Cl)c2)nc2cc(Cl)ccc12,15.6
2,O=c1[nH]c(Nc2cc(Cl)cc(Cl)c2)nc2cccc(O)c12,7.8

# System: not listed separately
# Assay: Cytotoxicity against mouse NCTC clone 929 cells
# Assay type: cell-based
# Conditions: not given
row,Compound,CC50 [µM]
1,O=c1[nH]c(Nc2cc(Cl)cc(Cl)c2)nc2cc(Cl)ccc12,31
2,O=c1[nH]c(Nc2cc(Cl)cc(Cl)c2)nc2cccc(O)c12,27

# System: not listed separately
# Assay: Selective index, ratio of CC50 for African green monkey Vero cells to IC50 for SARS-CoV-2 infected in African green monkey Vero cells
# Conditions: not given
row,Compound,Ratio CC50/IC50
1,O=c1[nH]c(Nc2cc(Cl)cc(Cl)c2)nc2cc(Cl)ccc12,110
2,O=c1[nH]c(Nc2cc(F)cc(F)c2)nc2cc(C(F)(F)F)ccc12,38
3,O=c1[nH]c(Nc2cc(Cl)cc(Cl)c2)nc2cc(C(F)(F)F)ccc12,34
4,O=c1[nH]c(Nc2cc(Cl)cc(Cl)c2)nc2cccc(O)c12,168
